dFosB act = mouse delta FosB homodimer activation. hit rate 0.99% among 340,000. P13346. purified delta FosB, TAMRA-CDK5 oligo fluorescence polarization; percent of positive-control signal above neutral wells. activation, % at 25 µM;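 active = mean activation above about 17%, with every replicate also reaching it, limit read from the data, passing the limit was not always enough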
Target sequence (P13346 whole entry, looked up): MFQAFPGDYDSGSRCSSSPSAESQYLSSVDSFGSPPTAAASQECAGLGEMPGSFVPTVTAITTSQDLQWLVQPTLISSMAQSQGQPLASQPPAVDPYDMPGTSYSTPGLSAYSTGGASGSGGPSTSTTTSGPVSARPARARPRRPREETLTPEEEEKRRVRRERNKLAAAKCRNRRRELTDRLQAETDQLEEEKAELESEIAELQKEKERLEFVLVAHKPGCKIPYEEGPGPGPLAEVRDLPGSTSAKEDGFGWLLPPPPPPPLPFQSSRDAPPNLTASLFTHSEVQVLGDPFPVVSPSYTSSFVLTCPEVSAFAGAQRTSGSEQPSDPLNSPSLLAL
SR-BI DiI-HDL act = enhances SR-BI lipid uptake from DiI-HDL; CHO ldlA[mSR-BI] cells, DiI-HDL uptake fluorescence, 3 h; 100 = double the neutral-control signal; activation, % at 12.5 µM; hit rate 0.096% among 320,000; AID 504775;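 active = mean replicate activation of at least 60% and every replicate at or above 60%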;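 note: 0% = median plate neutral-control signal and 100% = twice that signal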
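system = CHO ldlA[mSR-BI] cells, LDL receptor-null, SR-BI overexpressing | medium = Ham's F12 with 0.5% BSA, HEPES 25 mM, pH 7.4 | probe or stimulus = DiI-HDL 10 µg/mL | compound dosing = single-point compound dose | incubation = compound exposure 3 h, 37 °C | technique = DiI fluorescence, bottom read | read-out = cell-associated DiI fluorescence as measure of HDL uptake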
CDK5 inh = CDK5/p35 (human) kinase inhibition; Q00535+Q15078; Recombinant CDK5/p35, ADP-Glo luminescence, 60 min; inhibition, % at 10 µM; hit rate 0.01% among 330,000;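 active = highest replicate inhibition of at least 50% and at least 75% of replicates reaching 50%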;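 note: plate controls were DMSO neutral control for no effect and GW8510 at 10 µM for full effect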
SR-BI DiI inh = mouse SR-BI HDL lipid transfer inhibition; ldlA[mSR-BI] CHO cells, DiI-HDL uptake fluorescence, 3 h; inhibition, % at 12.5 µM; hit rate 0.96% among 320,000;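 active = mean replicate inhibition of at least 70% and a set share of replicates each scoring 70 or more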;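 note: 0% = median of neutral control wells and 100% = median of positive control wells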
DYRK1A inh = Dyrk1A (rat) kinase inhibition; ADP-Glo luminescence, NFATc1 peptide; inhibition, % at 12.5 µM; hit rate 0.43% among 310,000;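 note: plate controls were vehicle with enzyme for no effect and no enzyme for full effect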
NSD2 inh = inhibitors of human histone methyltransferase NSD2. O96028. NSD2 peptide methylation, AlphaScreen, 120 min. inhibition, % at 12.5 µM. hit rate 0.54% among 310,000. AID 743445
* = called active by the depositor; ? = inconclusive; / = no result given. In the library only some 2.5% were active in any assay of this set; here they are far more common. Cut-off read from the data, not from the text of the source, unless noted: active = inhibition above about 50%; inactive = the rest.

SMILES	dFosB act	SR-BI DiI-HDL act	CDK5 inh	SR-BI DiI inh	DYRK1A inh	NSD2 inh
Cc1ccccc1C1c2[nH]c3ccccc3c2C[C@H]2C(=O)N(C3CCN(Cc4ccccc4)CC3)CC(=O)N12 (some centres undefined)	76*	-14	2	14	-6	0
Cc1ccc(NC(=O)[C@H]2CC(=O)O[C@@H]2c2ccccc2)c(C)c1	/	/	/	/	/	13
COc1ccc(S(=O)(=O)Nc2cc(Sc3ncn[nH]3)c(O)c3ccccc23)cc1	/	/	/	/	/	165*
COc1cc(C=C2C(=O)c3ccccc3C2=O)ccc1OCC(=O)N1CCOCC1	/	/	/	/	/	4
C/C(=N\N1C(=O)c2ccccc2NC1c1ccco1)c1ccccc1O (centres undefined)	-3	86*	-3	-86	9	0
O=C(NNC(=O)c1cc2ccccc2cc1O)c1cccs1	10	-115	1	115*	4	-2
C=CC(=O)Nc1ccc(Nc2nc(NC3CCC(N(C)C)CC3)nc3c2ncn3C(C)C)cc1 (centres undefined)	?	7	95*	-7	93*	/
COC(=O)c1c(NC(=O)c2ccoc2C)sc2c1CCC2	-10	-22	-1	22	-2	2
O=C(OCC(=O)N1CCCCCC1)c1n[nH]c(=O)c2ccccc12	1	6	-1	-6	/	-1
NS(=O)(=O)c1ccc(N2CCN(CCOc3ccc(Cl)cc3)CC2)nc1	0	-14	3	14	2	5
COc1ccc(OC)c(NC(=O)c2cc(-c3cc(C)cc(C)c3O)n[nH]2)c1	12	-77	2	77*	-6	19
COc1ccccc1OCC(=O)Nc1ccc(NC(=O)COc2ccccc2OC)cc1	-8	-92	-5	92*	/	-1
CCN1CCN(C(CNS(=O)(=O)c2ccc(OC)c(C)c2)c2cccnc2)CC1 (centres undefined)	1	-6	2	6	0	1
COc1ccc(OCC(=O)NCCCn2ccnc2)cc1	-2	15	0	-15	0	-1
O=C(COC(=O)c1ccc2c(c1)OCO2)NCc1ccc2c(c1)OCO2	3	-1	5	1	0	0
CCCCC1(C2CCCC2)NC(=O)NC1=O (centres undefined)	1	9	1	-9	3	0
O=C(NCCc1ccccc1)c1ccc(Sc2ccccc2Cl)c([N+](=O)[O-])c1	/	/	/	/	/	0
COCCNC(=O)CSc1ccccc1C(=O)NC1CCSc2ccccc21 (centres undefined)	0	17	0	-17	0	0
COc1cc(OC)c(OC)cc1/C=N/NC(=O)c1cc(-c2cccn2C)n[nH]1	-11	-48	-2	48	1	7
Cc1ccc(SCc2c(C(=O)N/N=C/c3cccs3)nnn2-c2nonc2N)cc1	/	/	/	/	/	2
C/C(=N\NC(=O)c1ccc(CN2CCc3ccccc3C2)cc1)c1ccccc1O	15	-109	0	109*	1	-3
C=C(CN(C)C)C(=O)c1cc(C)ccc1C	-4	-81	3	81*	-1	5
CCOc1ccc(/C=N/NC(=O)c2ccc(Cn3cc([N+](=O)[O-])cn3)o2)cc1	10	-26	2	26	1	-4
O=C(NCCCCNC(=O)c1ccccc1F)c1ccccc1F	-1	-75	-1	75*	/	-3
CN(C)c1ccc2nc3c(=O)[nH]c(=O)nc-3n(CC(O)C(O)C(O)CO)c2c1 (centres undefined)	117*	11	5	-11	2	/
SMILES	dFosB act	SR-BI DiI-HDL act	CDK5 inh	SR-BI DiI inh	DYRK1A inh	NSD2 inh
Cc1[nH]c(C(=O)N/N=C/c2ccc(N(C)C)cc2)c(C)c1C(=O)N/N=C/c1ccc(N(C)C)cc1	-13	-87	2	87*	-4	-5
CC(=O)Cn1c(=O)oc2ccccc21	1	113*	1	-114	7	0
Cc1ccc(OCC(=O)N/N=C\c2ccc(-c3cccc(C(=O)O)c3)o2)c(C)c1	-2	22	-4	-22	31	8
Cc1ccc(S(=O)(=O)Nc2cccc(-n3cnnn3)c2)cc1C	-7	-2	-1	2	1	3
Cn1c(-c2ccc(F)cc2)cnc1NCc1ccccc1F	-11	-88	1	88*	12	5
Cc1[nH]c2ccccc2c1/C=N/Nc1ccc([N+](=O)[O-])cc1	?	-128	3	128*	-3	5
